In the library only some 2.1% were active in any assay of this set; here they are far more common.
MT stabilizer: microtubule stabilizers in HeLa cells, primary screen, imaging, high-content imaging; HeLa tubulin immunostaining HCS, 24 h; share of cells brighter than vehicle mean+2SD; actives 0.83% (n = 200,000); AID 2205, 2009; % tubulin-high responders, % at 10 µM;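 active means plate Z-score above 3 for both tubulin-high and condensed-nucleus cell shares, with cell loss under 80%, at 10 µM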;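 further: anti alpha tubulin signal scored within the nucleus-defined area of each cell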
IEC-6 tox: cytotoxicity in IEC-6 intestinal epithelial cells, primary screen, cytotoxicity control for KLF5 inhibitor project, cell-based, luminescence. IEC-6 cytotoxicity, luminescence viability. inhibition, % at 5 µM. actives 0.78% (n = 290,000). AID 1825, 2009; in the data active means inhibition above about 22%
KLF5 inhibitor: KLF5 expression inhibitors, primary screen, DLD-1 cells, luminescence; inhibition, % at 5 µM; actives 0.23% (n = 290,000); AID 1700, 2009; DLD-1 KLF5 promoter-luciferase reporter;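 active means inhibition above a per-plate limit of that plate's mean compound inhibition plus 3 SD, cut at about 60% in these data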;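 further: higher means less KLF5 promoter-driven luciferase light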
Ba/F3 V617F tox: reduced viability of JAK2V617F-dependent Ba/F3 cells, primary screen, JAK2V617F inhibitor project, cell-based, Ba/F3 EpoR-JAK2V617F, luminescence. ATP luminescence. inhibition, % at 5.6 µM. actives 1.1% (n = 220,000);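 active means inhibition above the campaign mean plus 3 SD over all tested compounds, cut at about 24% in these data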;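 further: cytokine-independent growth of Ba/F3 cells driven by EpoR plus mutant JAK2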
BaF3 parental: parental Ba/F3 cell viability inhibition, counter-screen for JAK2V617F inhibitor project, murine pro-B, CellTiter-Glo luminescence. CellTiter-Glo ATP luminescence. inhibition, % at 5.6 µM. actives 1.1% (n = 220,000). AID 1486, 2009;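 active means inhibition above a per-campaign cutoff, the mean inhibition of all tested compounds plus 3 SD, cut at about 27% in these data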
bCat nuc transl: modulators of beta-catenin nuclear translocation, primary screen, imaging, HeLa cells, immunofluorescence, high-content; actives 0.3% (n = 190,000); nuclear translocation activity, % at 5 µM;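 active means nuclear translocation activity above 50% at 5 µM, with a well cell count of 50 or more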;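 further: per-cell ratio of nuclear to cytoplasmic median beta-catenin stain intensity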
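assay system = human HeLa cells, endogenous beta-catenin | times = compound treatment 24 h, 37°C, 5% CO2 | detection = Anti-beta-catenin immunofluorescence on PFA-fixed, Triton-permeabilized cells, DAPI nuclei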
A number is an active result.

Cc1cc(C(=O)CS(=O)(=O)c2ccc(F)cc2)cc(C)c1O was read as IEC-6 tox inactive and KLF5 inhibitor inactive.
For Cc1cc(NC(=O)Cc2ccccc2)c2ccccc2n1 the results were MT stabilizer inactive, IEC-6 tox inactive, KLF5 inhibitor inactive, Ba/F3 V617F tox 39, BaF3 parental 73 and bCat nuc transl inactive.
`Cc1cccc(Nc2nc(-c3c(C)nc4ccccn34)cs2)c1` gave MT stabilizer 21, IEC-6 tox inactive, KLF5 inhibitor inactive, Ba/F3 V617F tox inactive, BaF3 parental inactive and bCat nuc transl inactive.
CC(C)OCCCNC(=O)c1cc(S(=O)(=O)N2CCc3ccccc32)cn1C was read as IEC-6 tox inactive and KLF5 inhibitor inactive.
CC(CCc1ccccc1)NC(=O)Cc1cccs1 (configuration not stated) was read as MT stabilizer inactive, IEC-6 tox inactive, KLF5 inhibitor inactive, Ba/F3 V617F tox inactive, BaF3 parental inactive and bCat nuc transl inactive.
For Cc1cc(C[n+]2ccccc2)c2nsnc2c1 the results were MT stabilizer inactive, IEC-6 tox inactive, KLF5 inhibitor inactive, Ba/F3 V617F tox 59, BaF3 parental 59 and bCat nuc transl inactive.
For COc1ccc(NS(=O)(=O)c2cc(NC(=O)c3cccs3)ccc2N2CCOCC2)cc1 the results were MT stabilizer 13, IEC-6 tox inactive, KLF5 inhibitor inactive, Ba/F3 V617F tox inactive, BaF3 parental inactive and bCat nuc transl inactive.
`CCOc1ccccc1N1CCN(C(=O)c2cn(CC3CCCCC3)nn2)CC1` gave IEC-6 tox inactive and KLF5 inhibitor inactive.
For COc1ccc(CN(C(C)=O)c2cccc(C)c2C)cc1 the results were MT stabilizer 43.0, IEC-6 tox inactive, KLF5 inhibitor inactive, Ba/F3 V617F tox inactive, BaF3 parental inactive and bCat nuc transl inactive.
Screening Cc1ccccc1CN1CCNC(=O)C1CC(=O)NCCN1CCCCC1=O (configuration not stated) returned IEC-6 tox inactive and KLF5 inhibitor inactive.
For O=C(CC1C(=O)NCCN1Cc1ccccc1C(F)(F)F)NCCc1ccccn1 (configuration not stated) the results were MT stabilizer inactive, IEC-6 tox inactive, KLF5 inhibitor inactive, Ba/F3 V617F tox inactive, BaF3 parental 80 and bCat nuc transl inactive.
Screening CCC1C/C(=C/c2ccco2)C(=O)/C(=C/c2ccco2)C1 (configuration not stated) returned MT stabilizer inactive, IEC-6 tox inactive, KLF5 inhibitor inactive, Ba/F3 V617F tox 30.4, BaF3 parental inactive and bCat nuc transl inactive.
Screening O=C(O)CC/C(=N/NC(=O)c1cccs1)c1ccccc1 returned MT stabilizer inactive, IEC-6 tox inactive, KLF5 inhibitor inactive, Ba/F3 V617F tox inactive, BaF3 parental inactive and bCat nuc transl inactive.
For CN(Cc1cc2ccccc2[nH]c1=O)C(=O)COc1ccccc1 the results were IEC-6 tox inactive, KLF5 inhibitor inactive, Ba/F3 V617F tox inactive, BaF3 parental inactive and bCat nuc transl inactive.
Screening COCCOC(=O)c1[nH]c2c(c1C)C(=O)CC(c1ccc(F)cc1)C2 (configuration not stated) returned MT stabilizer 22, IEC-6 tox inactive, KLF5 inhibitor inactive, Ba/F3 V617F tox inactive, BaF3 parental inactive and bCat nuc transl 78.
Screening COc1ccc(-c2cc3nc(C)cc(-c4ccc(OC)cc4)n3n2)cc1 returned IEC-6 tox inactive and KLF5 inhibitor inactive.
For CSC1=NSC2=NC(=O)/C(=C\c3ccc(OC(=O)c4ccco4)cc3)C(=N)N12 the results were IEC-6 tox inactive and KLF5 inhibitor inactive.
Screening OCC1(CCCc2ccccc2)CCN(Cc2cnc(N3CCOCC3)s2)CC1 returned MT stabilizer inactive, IEC-6 tox inactive, KLF5 inhibitor inactive, Ba/F3 V617F tox inactive, BaF3 parental 63.8 and bCat nuc transl inactive.
Screening O=[N+]([O-])c1c(Nc2ccccn2)cc(Cl)c2nonc12 returned IEC-6 tox 62.6, KLF5 inhibitor inactive, Ba/F3 V617F tox inactive, BaF3 parental inactive and bCat nuc transl inactive.
Screening COc1ccc(NC(=O)/C(C#N)=C/C=C/c2ccco2)cc1 returned MT stabilizer 24, IEC-6 tox inactive, KLF5 inhibitor inactive, Ba/F3 V617F tox inactive, BaF3 parental inactive and bCat nuc transl inactive.
O=C(NCCOc1ccccc1)c1ccccc1Cl was read as IEC-6 tox inactive and KLF5 inhibitor inactive.
Screening COc1nc(Cl)cn(-c2ccc(C)cc2)c1=O returned MT stabilizer inactive, IEC-6 tox inactive, KLF5 inhibitor inactive, Ba/F3 V617F tox inactive, BaF3 parental inactive and bCat nuc transl inactive.
`O=C(Nc1ccncc1)c1ccc(-c2ccccc2)cc1` gave MT stabilizer inactive, IEC-6 tox inactive, KLF5 inhibitor inactive, Ba/F3 V617F tox inactive, BaF3 parental 32 and bCat nuc transl inactive.
CCn1c(=O)cc(C(F)(F)F)[nH]c1=S was read as MT stabilizer inactive, IEC-6 tox inactive, KLF5 inhibitor inactive, Ba/F3 V617F tox inactive, BaF3 parental inactive and bCat nuc transl inactive.
For COc1ccccc1C(C)NC(=O)c1ccc(C)o1 (configuration not stated) the results were MT stabilizer 43.7, IEC-6 tox inactive, KLF5 inhibitor inactive, Ba/F3 V617F tox inactive and BaF3 parental inactive.
For COc1ccc(C2C(C(=O)Nc3cccc(OC)c3)c3ccccc3C(=O)N2C)cc1 (configuration not stated) the results were MT stabilizer inactive, IEC-6 tox inactive, KLF5 inhibitor inactive, Ba/F3 V617F tox inactive, BaF3 parental inactive and bCat nuc transl inactive.
For Cc1cc(NC(=S)NC(=O)c2ccccc2)ccc1-c1cc2ccccc2oc1=O the results were MT stabilizer 15, IEC-6 tox inactive, KLF5 inhibitor inactive, Ba/F3 V617F tox inactive, BaF3 parental inactive and bCat nuc transl inactive.
CC1=CC(C)(C)Nc2ccc(OC(=O)c3cccnc3)cc21 was read as MT stabilizer inactive, IEC-6 tox inactive, KLF5 inhibitor inactive, Ba/F3 V617F tox 40.7, BaF3 parental 90.5 and bCat nuc transl inactive.
